The source of these data is ChEMBL document CHEMBL1123183, “Synthesis and antiviral properties of 5-(2-substituted vinyl)-6-aza-2'-deoxyuridines” (1986).

Molecules are shown by their SMILES. ≈ marks a conversion by molar mass, not a printed value.

Common to all, as to format: functional
Holding throughout (conditions): Chlorocebus sabaeus, read-out: ID50 (the source's name)

Assay [1] deals with Vero. The experiment in a line: In vitro antiviral activity against HSV-1(strain HFEM) in Vero cells. In short, it runs like this:
(§1)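 Plaque reduction in confluent Vero monolayers infected with 30-40 PFU of HSV-1 (strain HFEM) or HSV-2 (strain 196), then 1 h at 37 °C. Overlay of maintenance medium with 0.75% carboxymethylcellulose and a range of compound concentrations, then 2 days at 37 °C. Cells fixed and stained, plaques counted. ID50 is the concentration giving 50% plaque inhibition.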

The test system of assay [2] is Vero. The experiment in a line: In vitro antiviral activity against HSV-2(strain 196) in Vero cells. An outline of the steps:
as §1

The test system of assay [3] is Vero. The experiment in a line: Cytotoxicity was measured by determining the incorporation of [methyl-3H]thymidine into DNA of Vero cells. An outline of the steps:
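Subconfluent Vero monolayers overlaid with maintenance medium holding 1 μCi/mL [methyl-3H]thymidine plus a range of nucleoside concentrations. Incubated 18 h at 37 °C. DNA synthesis read as label in acid-precipitable material. ID50 is the concentration giving 50% reduction of thymidine incorporation.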

Regarding `O=c1[nH]c(=O)n(C2C[C@@H](O)[C@@H](CO)O2)nc1-c1ccoc1` (stereo partly drawn), the IC50 with Vero [1] was 42 µg/mL (≈ 142 µM); in the assay on Vero [2], 39 µg/mL (≈ 132 µM); in the assay with Vero [3], 45 µg/mL (≈ 152 µM).
`O=c1[nH]c(=O)n(C2C[C@@H](O)[C@@H](CO)O2)nc1C=C(Br)Br` (stereo partly drawn): the IC50 is 100 µg/mL (≈ 242 µM) in the assay on Vero [1], 100 µg/mL (≈ 242 µM) in the assay with Vero [2] and over 500 µg/mL with Vero [3].
For `COC(=O)/C=C/c1nn(C2C[C@@H](O)[C@@H](CO)O2)c(=O)[nH]c1=O` (stereo partly drawn), the IC50 in the assay with Vero [1] and with Vero [3] was over 500 µg/mL each time.
For `O=c1[nH]c(=O)n(C2C[C@@H](O)[C@@H](CO)O2)nc1CC(F)(F)F` (stereo partly drawn), the results for the IC50 in the assay on Vero [1], in the assay on Vero [2] and in the assay on Vero [3] were over 250 µg/mL, over 250 µg/mL and over 500 µg/mL, respectively.
For the compound `CS/C=C/c1nn(C2C[C@@H](O)[C@@H](CO)O2)c(=O)[nH]c1=O` (stereo partly drawn), the IC50 in the assay on Vero [1] was over 250 µg/mL; with Vero [2], over 250 µg/mL; in the assay on Vero [3], 420 µg/mL (≈ 1390 µM).
Regarding `O=C(O)/C=C/c1nn(C2C[C@@H](O)[C@@H](CO)O2)c(=O)[nH]c1=O` (stereo partly drawn), the IC50 in the assay with Vero [1] is over 250 µg/mL; in the assay with Vero [3], over 500 µg/mL.
Consider `O=c1[nH]c(=O)n(C2C[C@@H](O)[C@@H](CO)O2)nc1/C=C/Cl` (stereo partly drawn), for which the IC50 in the assay on Vero [1] was 20 µg/mL (≈ 69 µM); in the assay with Vero [2] it was 215 µg/mL (≈ 742 µM); in the assay on Vero [3], over 500 µg/mL.
The matching figures for `O=c1[nH]c(=O)n(C2C[C@@H](O)[C@@H](CO)O2)nc1/C=C/Br` (stereo partly drawn): 8 µg/mL (≈ 23.9 µM), 190 µg/mL (≈ 569 µM) and 355 µg/mL (≈ 1060 µM).
`O=Cc1nn(C2C[C@@H](O)[C@@H](CO)O2)c(=O)[nH]c1=O` (stereo partly drawn): the values for the IC50 with Vero [1] and with Vero [3] were over 500 µg/mL and 180 µg/mL (≈ 700 µM), respectively.
For the compound `COC(F)(F)Cc1nn(C2C[C@@H](O)[C@@H](CO)O2)c(=O)[nH]c1=O` (stereo partly drawn), the figures for the IC50 in the assay with Vero [1], in the assay on Vero [2] and with Vero [3] were 82 µg/mL (≈ 254 µM), over 250 µg/mL and over 500 µg/mL, respectively.
As to `O=c1[nH]c(=O)n(C2C[C@@H](O)[C@@H](CO)O2)nc1/C=C(\F)Br` (stereo partly drawn), the IC50 in the assay with Vero [1] is over 250 µg/mL; in the assay on Vero [2], over 250 µg/mL; in the assay with Vero [3] it was over 500 µg/mL.
In the case of `O=c1[nH]c(=O)n([C@H]2C[C@H](O)[C@@H](CO)O2)cc1/C=C/Br` [BRIVUDINE], the IC50 was found to be 0.015 µg/mL (≈ 0.045 µM) with Vero [1], 1.6 µg/mL (≈ 4.8 µM) in the assay on Vero [2] and 50 µg/mL (≈ 150 µM) in the assay with Vero [3].
